ANO1 block – inhibitors of mouse TMEM16A calcium-activated chloride channel; HEK293 TMEM16A/YFP iodide influx fluorescence, ionomycin; 1.2% of 310,000 active; normalized B-score (activity score, 25-100; higher = stronger inhibition) at 10 µM;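 active = ratio plate-corrected score three or more library SD toward inhibition, starting fluorescence score within five deviations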;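 also: score derived from kinetic fluorescence span divided by baseline fluorescence per well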
Target sequence (Q8BHY3 whole entry, looked up): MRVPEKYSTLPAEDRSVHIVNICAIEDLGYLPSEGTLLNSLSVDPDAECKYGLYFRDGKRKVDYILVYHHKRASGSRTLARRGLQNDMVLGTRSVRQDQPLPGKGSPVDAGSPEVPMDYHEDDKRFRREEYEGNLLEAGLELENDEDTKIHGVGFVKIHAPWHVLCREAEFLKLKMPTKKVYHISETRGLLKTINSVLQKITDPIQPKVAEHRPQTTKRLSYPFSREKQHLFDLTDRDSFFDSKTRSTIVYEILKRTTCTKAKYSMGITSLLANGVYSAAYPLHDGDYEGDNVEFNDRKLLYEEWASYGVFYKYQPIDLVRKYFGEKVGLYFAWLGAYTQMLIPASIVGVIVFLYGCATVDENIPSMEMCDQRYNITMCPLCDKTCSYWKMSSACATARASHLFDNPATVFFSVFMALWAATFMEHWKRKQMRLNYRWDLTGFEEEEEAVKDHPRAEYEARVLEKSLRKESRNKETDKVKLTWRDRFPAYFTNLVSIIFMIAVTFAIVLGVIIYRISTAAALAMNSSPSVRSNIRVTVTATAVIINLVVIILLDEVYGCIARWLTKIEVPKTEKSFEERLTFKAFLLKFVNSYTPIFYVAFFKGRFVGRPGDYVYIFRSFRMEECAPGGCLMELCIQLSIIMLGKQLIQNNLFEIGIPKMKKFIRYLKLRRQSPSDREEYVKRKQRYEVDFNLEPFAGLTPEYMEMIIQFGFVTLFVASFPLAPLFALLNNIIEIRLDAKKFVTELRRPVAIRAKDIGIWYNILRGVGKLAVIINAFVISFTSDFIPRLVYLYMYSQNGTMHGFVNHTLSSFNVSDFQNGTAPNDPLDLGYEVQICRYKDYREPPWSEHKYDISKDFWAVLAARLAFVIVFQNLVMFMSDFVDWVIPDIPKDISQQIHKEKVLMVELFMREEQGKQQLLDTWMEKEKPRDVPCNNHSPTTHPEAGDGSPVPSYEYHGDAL
UPR CHOP act – apoptotic UPR (CHOP) activation. CHO-CHOP luciferase reporter, luminescence; percent of tunicamycin response over DMSO baseline. 0.34% of 330,000 active. AID 449763. activation, % at 10 µM;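 active = at 10 µM dose, activation of 40% or more, normalized to positive control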
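Assay system: CHO-CHOP cells, stable luciferase reporter of PERK-eIF2a-CHOP signalling / Buffer or medium: F12 plus 10% serum / Compound dosing: one dose, 10 µM in 0.5% DMSO / Times: 6 h compound treatment, 37 °C / Technique: luciferase luminescence / Read-out: % reporter activation, DMSO baseline versus tunicamycin full activation / Benchmarks: tunicamycin and DMSO controls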
Hep lipid drop – modulators of hepatic lipid droplet formation; AML12 mouse hepatocytes, oleate lipid droplets, BODIPY imaging; inhibition, % at 6.5 µM; 0.4% of 240,000 active; AID 1656;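 active = lipid droplet intensity inhibited by at least 50%, with more than 500 cells counted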
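Assay system: AML12 hepatocytes (mouse); Probe or stimulus: oleic acid at 100 µM to induce lipid droplet formation; Dosing: compound at 6.5 µM only; Schedule: compound with oleate, overnight; Detection: fluorescence imaging, 20x objective, two fields per well; Measure: % inhibition of lipid droplet signal.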
TMEM16A act – activates or potentiates the mouse TMEM16A chloride channel. Q8BHY3. HEK293 TMEM16A/YFP-H148Q/I152L, iodide quench fluorescence; stronger effect = lower value. B-score at 10 µM. 0.3% of 340,000 active. AID 623877;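 active = fluorescence-ratio B-score plate-corrected deviation score at least 3 library SD below zero, with starting fluorescence score within 5 deviations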;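 also: channel opened by trigger with iodide after compound preincubation; score built on the fluorescence ratio of max minus min over baseline; more negative score means more quench and so TMEM16A activation or potentiation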
UPR XBP1 act – adaptive UPR (XBP1) activation | activation, % at 20 µM | AID 463104 | 0.33% of 330,000 active | CHO-XBP1 luciferase reporter, IRE1-XBP1 UPR activation, luminescence; percent of tunicamycin response, DMSO as zero;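 active = versus positive control, 20 µM dose yields 30% or more activation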
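Material – CHO cell line with stable XBP1 luciferase reporter · Buffer or medium – F12 plus 10% FBS · Compound – single point, 20 µM final compound, 1% DMSO · Schedule – 16-18 h cell attachment at 37 °C, then 6 h compound exposure · Signal – Steady-Glo luminescence read · Benchmarks – high control tunicamycin 10 µg/mL final, low control DMSO vehicle only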
CHOP inhibitor – blocks CHOP induction under ER stress | CHO-K1 CHOP-promoter luciferase, tunicamycin-induced, 15-18 h | inhibition, % at 10 µM | 3.8% of 220,000 active;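 active = compounds that reduced the stress-induced luciferase reporter signal by more than about 70% of percent inhibition, limit read from the data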
A number is an active result; i = inactive; nt = not tested or not shown. Most compounds without a hit are left out; they make up all but 4.2% or so of the library.

SMILES | ANO1 block | UPR CHOP act | Hep lipid drop | TMEM16A act | UPR XBP1 act | CHOP inhibitor
C/C=C/Cn1c(SCc2ccc(C)cc2)nc2c1c(=O)[nH]c(=O)n2C | i | i | nt | i | i | 94.2
CC(C)(C)n1nnnc1C(c1ccccn1)N(Cc1ccccc1)Cc1ccc(Cl)cc1 (centres undefined) | i | i | i | -5.1 | i | i
C=C(C)CSc1nnc2[nH]c(=O)cc(N)n12 | i | i | nt | -6.4 | i | nt
Cc1ccc(-c2csc3ncnc(SCC(=O)c4ccc5c(c4)OCCO5)c23)cc1 | i | i | nt | i | i | i
O=C(CSc1nc(CCC2CCCC2)nc2ccccc12)NCc1ccc2c(c1)OCO2 | i | i | i | i | i | 95.0
CC(Oc1ccc(Cl)cc1Cl)C(=O)NCCC1=CCCCC1 (centres undefined) | i | i | i | i | i | 90
Brc1cccc(-c2nnc(-c3ccccc3)o2)c1 | i | i | i | i | i | 75
CCN=C1SC(C(=O)Nc2ccc(Cl)c(Cl)c2)CC(=O)N1CC (centres undefined) | i | i | i | i | i | 74
CCCSc1nc2c(c(=O)[nH]c(=O)n2C)n1Cc1ccc(C)cc1 | i | i | nt | i | i | 81.3
CN1CCN(C(=O)CSc2nc3ccc(NC(=O)c4ccccc4F)cc3s2)CC1 | i | i | i | i | i | i
Cc1cc(Nc2ccccc2)nn1C(=O)c1ccc(Br)cc1 | i | i | i | i | i | i
Cc1[nH]c2c(Br)cccc2c1[C@H]1[C@@H](CC#N)C1(C)C | i | i | i | i | i | 72
O=C(Nc1cccc(Cl)c1)Nc1cc(S(=O)(=O)N2CCCCC2)ccc1Cl | i | i | i | i | i | 87
CCc1ccc([C@@H]2CC=C(C(=O)O)[C@H](c3cccc(Cl)c3)N2S(=O)(=O)c2ccc(C)cc2)cc1 | 100 | i | nt | i | i | nt
C=CCOc1cccc(C(=O)/C=C2/C(=O)Nc3ccccc32)c1 | i | 86 | i | i | i | nt
Cc1ccc(NC(=O)NNC(=O)c2ccc3c(c2)NC(=O)C(C)(C)O3)cc1 | i | i | i | i | i | nt
CCCCSC1(SCCCC)N=C(N)C2(C#N)C(c3ccccc3)NC(C)=C(C)C12C#N (centres undefined) | i | i | nt | i | i | 75.6
Cc1ccccc1OCC(O)CN(CCO)Cc1ccccc1 (centres undefined) | i | i | i | -37.9 | i | i
CC(=O)c1cccc([N+](=O)[O-])c1 | nt | i | nt | i | i | nt
CC(=O)Nc1ccc(N2C(=O)CSC2c2cccc(Br)c2)cc1 (centres undefined) | i | i | i | i | i | nt
CCOC(=O)c1c(NC(=O)CC2Nc3cc(C)c(C)cc3NC2=O)sc(C)c1C (centres undefined) | i | i | i | i | i | 73.7
Cc1nn(Cc2ccccc2Cl)c2sc(C(=O)Nc3nccs3)cc12 | i | i | i | i | i | 84
O=C(NC(=S)Nc1ccc(-c2ccccc2)cc1)c1ccccc1 | nt | nt | nt | i | nt | nt
CCC(=O)N1c2ccc(S(=O)(=O)CCC(=O)Nc3ccc(OC)cc3OC)cc2CC1C (centres undefined) | i | i | i | -42.1 | i | nt
NS(=O)(=O)c1cccc(NC(=O)c2ccno2)c1 | i | i | i | i | i | nt
SMILES | ANO1 block | UPR CHOP act | Hep lipid drop | TMEM16A act | UPR XBP1 act | CHOP inhibitor
COc1ccc(Cc2nnc(NC(=O)Nc3ccccc3F)s2)cc1OC | i | i | i | i | i | nt
CCOC(=O)N1CC=C2C(C#N)=C(N)C(C#N)(C#N)[C@H](c3ccccc3OCC)[C@H]2C1 | i | i | i | i | i | 74
Cc1cc(/C=N/Nc2ncnc(N)c2[N+](=O)[O-])c(C)n1-c1ccccc1 | i | i | i | i | i | 83
COc1cc(C(=O)NCC(c2cccnc2)N2CCN(c3ccc(F)cc3)CC2)cc(OC)c1OC (centres undefined) | i | i | i | i | i | i
COC(=O)C1=C(C(=O)OC)[C@@H]2N(C)c3ccccc3[C@@]23C[C@@H](C(=O)OC)N(C(=O)c2cc(C)oc2C)C3=N1 | i | i | i | i | i | i
CCOC(=O)c1c(NC(=O)C2=C(C)NC(=S)NC2c2ccc(C)cc2)sc(C)c1C (centres undefined) | i | i | i | i | i | 74
COCCNC(=O)c1c(N)n(-c2cccc(C)c2)c2nc3ccccc3nc12 | i | i | nt | i | i | 77
CCN1CCN(Cc2nc3cc(NC(=O)COc4ccc([N+](=O)[O-])cc4)ccc3n2C)CC1 | i | i | i | i | i | nt
Cc1ccc(CN2CCC(CNC(=O)c3ccc(NC(=O)C4=CSCCO4)cc3)CC2)cc1 | i | i | i | -27 | i | nt
Cc1ccc(NS(=O)(=O)c2ccc(Cl)c(NC(=S)NC(=O)C3CCCCC3)c2)cc1Cl | i | i | i | i | i | 96
O=c1[nH]c2ccc(Cl)cc2c(=O)n1Cc1ccco1 | i | i | i | i | i | 81
FC(F)(F)c1cccc(N2CCN(C(=S)NCC3CCCO3)CC2)c1 (centres undefined) | 25 | i | i | i | i | i
COc1cccc(-c2nn(C)c3sc(C(=O)N4CCN(c5ccccn5)CC4)cc23)c1 | 25 | i | i | i | i | i
CCOC(=O)/C(=N/Nc1ccccc1)c1csc(Nc2ccccc2)n1 | i | i | i | i | i | i
O=C1c2cccc3cccc(c23)C(=O)N1OS(=O)(=O)c1ccccc1 | i | i | i | i | i | i
COc1ccc(OCC(=O)N/N=C(\C)c2ccc(-n3ccnc3)cc2)cc1 | i | i | i | i | i | i
COc1ccc2[nH]cc(CCNC(=O)C3CCCO3)c2c1 (centres undefined) | i | i | i | i | i | i
COc1cc(SC)ccc1C(=O)NCCOc1ccc(Cl)cc1 | i | i | i | i | i | i
N#CC(C#N)=C1C=C2C=C(N3CCCCCC3)CCC2CC1 (centres undefined) | nt | nt | i | i | nt | i
O=C(COc1ccccc1-c1ccccc1)N/N=C/c1cccc2ccccc12 | i | i | nt | i | i | i
COCCNC(=O)/C(C#N)=C/c1ccc(C)o1 | i | i | i | i | i | i
Cc1ccc(Oc2nccc(-c3ccc(Cl)cc3)n2)cc1 | i | i | i | i | i | 78
O=C(Nc1ccccc1N1CCCC1)c1cc2ccccc2o1 | i | i | i | i | i | i
Cc1ccc(NC(=O)CSc2nnc3c(n2)[nH]c2ccccc23)cc1 | i | i | i | i | i | nt
Cc1nn(CC(C)C(=O)N2CCN(S(=O)(=O)c3ccc(Cl)cc3)CC2)c(C)c1C (centres undefined) | i | i | i | i | i | nt
Cc1nc2cc(-c3ccccc3)sc2c(=O)n1N | i | i | i | i | i | 73.7
O=C(Nc1cccc(Br)c1)c1ccc(CSc2ccccc2)cc1 | i | i | nt | i | i | i
Cn1ncc2c(N3CCN(c4ccccc4F)CC3)ncnc21 | i | i | i | i | i | i
O=C(CN1CCN(c2ccccc2O)CC1)Nc1cc([N+](=O)[O-])ccc1Cl | i | i | i | i | i | 83.1
